Biological target: Sodium-dependent dopamine transporter (Rattus norvegicus, UniProt P23977)
Assay: Inhibition of [3H]3-beta-(p-fluorophenyl)tropane-2beta-carboxylic acid methyl ester binding to Dopamine transporter in rat striatal membranes.
Type: cell membranes, Membrane
Outline: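 Male Sprague-Dawley rat (250-350 g) striata, frozen at -70 °C, homogenized in 10 mM phosphate buffer pH 7.4 with 0.32 M sucrose; 40000g pellet washed, resuspended at 1.0 mg/mL tissue. 0.5 nM [3H]-23 incubated 2 h on ice; filtration onto polyethylenimine-soaked GF/B filters, scintillation counting. IC50 from 10-12-point competition curves, 3-4 assays.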

Sequence of Sodium-dependent dopamine transporter (P23977 whole entry): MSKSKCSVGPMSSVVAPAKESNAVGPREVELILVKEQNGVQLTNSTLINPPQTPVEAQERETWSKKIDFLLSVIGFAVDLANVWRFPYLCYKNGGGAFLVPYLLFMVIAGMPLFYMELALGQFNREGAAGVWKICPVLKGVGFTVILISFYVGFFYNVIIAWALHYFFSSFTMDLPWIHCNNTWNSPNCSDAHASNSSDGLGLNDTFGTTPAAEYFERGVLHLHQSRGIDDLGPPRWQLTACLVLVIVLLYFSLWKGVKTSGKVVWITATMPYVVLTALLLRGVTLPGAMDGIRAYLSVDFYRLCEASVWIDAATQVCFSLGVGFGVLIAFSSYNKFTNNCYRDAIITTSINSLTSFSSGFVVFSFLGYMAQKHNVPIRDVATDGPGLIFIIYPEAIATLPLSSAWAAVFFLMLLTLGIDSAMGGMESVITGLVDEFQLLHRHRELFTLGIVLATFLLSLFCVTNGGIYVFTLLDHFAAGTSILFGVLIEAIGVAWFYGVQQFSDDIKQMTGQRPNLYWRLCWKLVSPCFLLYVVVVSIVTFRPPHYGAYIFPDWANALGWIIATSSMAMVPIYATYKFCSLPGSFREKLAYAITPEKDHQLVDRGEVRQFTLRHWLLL

SMILES | IC50 [nM]
CN1C2CC[C@@H]1C[C@H](OC(=O)c1ccccc1)C2C(=O)OC/C=C/c1ccccc1 (stereo partly drawn) | 371
CCCOC(=O)C1C2CC[C@H](C[C@@H]1OC(=O)c1ccccc1)N2C (stereo partly drawn) | 191
CNC(=O)C1C2CC[C@H](C[C@@H]1OC(=O)c1ccccc1)N2C (stereo partly drawn) | 3180
CC(=O)OCC1C2CC[C@H](C[C@@H]1OC(=O)c1ccccc1)N2C (stereo partly drawn) | 272
CN1C2CC[C@@H]1C[C@H](OC(=O)c1ccccc1)C2C(=O)OCCCc1ccccc1 (stereo partly drawn) | 139
CN1C2CC[C@@H]1C[C@H](OC(=O)c1ccccc1)C2C(=O)Oc1ccccc1 (stereo partly drawn) | 112
CN1C2CC[C@@H]1C[C@H](OC(=O)c1ccccc1)C2C(=O)OCc1ccccc1 (stereo partly drawn) | 257
CN1C2CC[C@@H]1C[C@H](OC(=O)c1ccccc1)C2C(=O)OCCc1ccc(N=C=S)cc1 (stereo partly drawn) | 196
CN1C2CC[C@@H]1C[C@H](OC(=O)c1ccccc1)C2C(=O)OCCc1ccc(N)cc1 (stereo partly drawn) | 72
CCOC(=O)CCC(=O)Nc1ccc(CCOC(=O)C2C3CC[C@H](C[C@@H]2OC(=O)c2ccccc2)N3C)cc1 (stereo partly drawn) | 86
CN1C2CC[C@@H]1C[C@H](OC(=O)c1ccccc1)C2C(=O)OCCc1ccccc1 (stereo partly drawn) | 248
CN1C2CC[C@@H]1C[C@H](OC(=O)c1ccccc1)C2CO (stereo partly drawn) | 561
CCOC(=O)C1C2CC[C@H](C[C@@H]1OC(=O)c1ccccc1)N2C (stereo partly drawn) | 130
CN1C2CC[C@@H]1C[C@H](OC(=O)c1ccccc1)C2C(=O)OCCc1ccc(NC(=O)CBr)cc1 (stereo partly drawn) | 61
CN1C2CC[C@@H]1C[C@H](OC(=O)c1ccccc1)C2C(=O)OCCc1ccc([N+](=O)[O-])cc1 (stereo partly drawn) | 601
CN1C2CC[C@@H]1C[C@H](OC(=O)c1ccccc1)C2C(=O)OCCc1ccc(Cl)cc1 (stereo partly drawn) | 271
CN1C2CC[C@@H]1C[C@H](OC(=O)c1ccccc1)C2C(=O)OCCc1ccc(N=[N+]=[N-])cc1 (stereo partly drawn) | 227
CN1[C@@H]2CC[C@H]1C[C@H](OC(=O)c1ccccc1)C2 | 5180

From ChEMBL document CHEMBL1126011 (J Med Chem, 1992)
